MITF act: increases MITF-driven TRPM1 promoter luciferase signal | SK-MEL-5 TRPM1-promoter luciferase, 24 h; % of positive control, neutral wells = 0 | activation, % at 12.5 µM | actives 0.75% (n = 300,000) | AID 588334;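 active = mean activation of at least 80% with every replicate also reaching 80%; inconclusive = mean reaches 80% but some replicate falls short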;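 also: 0% = neutral control wells and 100% = parthenolide positive control wells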
Wnt act: activators of Wnt/beta-catenin signaling | AID 743398 | actives 1.2% (n = 300,000) | activation, % at 9.35 µM | Wnt/beta-catenin reporter cell assay, activator, plate reader; in the data active = activation above about 30%, passing the limit was not always enough; inconclusive = no clear call, values can overlap the other calls;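 also: 0% = neutral control wells and 100% = positive control wells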
SR-BI uptake up: activators of SR-BI mediated HDL lipid uptake; CHO ldlA[mSR-BI] cells, DiI-HDL uptake fluorescence, 3 h; 100 = double the neutral-control signal; activation, % at 12.5 µM; actives 0.096% (n = 320,000);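 active = mean replicate activation of at least 60% and every replicate at or above 60%; inconclusive = mean or all-replicate condition met, but not both; inactive = mean below 60% and not all replicates reaching 60%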;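 also: 0% = median plate neutral-control signal and 100% = twice that signal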
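Test system: SR-BI-overexpressing, LDLR-lacking CHO cells. Measured by: DiI fluorescence, bottom read. Medium: Ham's F12 with 0.5% BSA, HEPES 25 mM, pH 7.4. Timing: 3 h uptake period with compound, 37 °C.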
SR-BI HDL uptake: inhibitors of mouse SR-BI mediated HDL lipid uptake. Q61009. ldlA[mSR-BI] CHO cells, DiI-HDL uptake fluorescence, 3 h. inhibition, % at 12.5 µM. actives 0.96% (n = 320,000);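 active = mean replicate inhibition of at least 70% and a set share of replicates each scoring 70 or more; inconclusive = meets just one of the two criteria; inactive = fails both criteria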;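 also: 0% = median of neutral control wells and 100% = median of positive control wells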
Target sequence (Q61009 whole entry, looked up): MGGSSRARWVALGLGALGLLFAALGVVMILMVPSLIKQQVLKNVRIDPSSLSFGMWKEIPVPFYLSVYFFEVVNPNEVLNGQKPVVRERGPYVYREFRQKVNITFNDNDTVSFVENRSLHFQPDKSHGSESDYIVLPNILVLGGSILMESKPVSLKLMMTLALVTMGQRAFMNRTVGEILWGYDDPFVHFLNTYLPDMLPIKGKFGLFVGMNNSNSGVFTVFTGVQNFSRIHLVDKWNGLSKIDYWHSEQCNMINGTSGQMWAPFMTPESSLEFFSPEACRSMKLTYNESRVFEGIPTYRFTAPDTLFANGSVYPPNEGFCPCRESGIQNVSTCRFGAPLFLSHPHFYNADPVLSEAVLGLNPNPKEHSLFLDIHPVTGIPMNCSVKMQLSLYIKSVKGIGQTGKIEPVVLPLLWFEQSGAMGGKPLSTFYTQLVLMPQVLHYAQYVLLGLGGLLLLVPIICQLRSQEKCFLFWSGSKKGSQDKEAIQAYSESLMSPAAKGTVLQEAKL
HSF-1 act: increases HSF-1 driven luciferase reporter signal; NIH3T3-HGL HSF-1 luciferase reporter, MG132, 8 h; 100% = twice DMSO control signal; AID 504408; activation, % at 9 µM; actives 1.7% (n = 300,000);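 active = mean replicate activation of at least 50% with a set share of replicates each reaching 50%; inconclusive = only one of those two conditions met; inactive = mean below 50% and too few replicates reaching it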;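 also: 0% = median of the neutral control wells and 100% = twice that signal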
Starred values were filed as active, the others as inactive; ? = inconclusive; · = not tested or not shown. Hits are enriched below; roughly 3.6% of the tested compounds scored in any of these assays.

SMILES	MITF act	Wnt act	SR-BI uptake up	SR-BI HDL uptake	HSF-1 act
c1cnc2c(-c3ccc4nccn4c3)cccc2c1	·	-1	·	·	·
COc1cc2c(cc1NC(=O)/C=C/c1ccccc1)oc1ccccc12	-10	-2	-80	80*	1
O=C(CC(c1ccccc1)c1cc(Cl)ccc1O)N1CCCC1 (configuration not stated)	-11	5	5	-5	7
C/C(N)=C(/C#N)C(=O)CSc1nnc(Nc2ccccc2)s1	54	39*	10	-10	55*
Cc1[nH]c2ccccc2c1C(=O)CN1CCN(C/C=C/c2ccccc2)CC1	-11	-2	-33	33	3
Cc1cccc(NC(=O)c2nc[nH]c2C(=O)N(C)CCO)c1	·	3	·	·	·
O=C(Nc1ccc(NC(=O)C2CC2)nc1)c1cnccn1	6	49*	26	-26	12
Nc1c(C(=O)c2ccccc2)sc2nsc(SCCN3CCCC3)c12	·	12	-5	5	118*
O=[N+]([O-])c1ccc(Cl)cc1N/N=C/c1ccncc1	9	-1	-8	8	2
O=S1(=O)C[C@@H](N2CCC(Cc3ccccc3)CC2)[C@H](COCc2ccccc2)N1	·	-3	·	·	·
CSc1ccc(CN2CCC(C)(Oc3ccc(C(C)=O)cc3)C2)cc1 (configuration not stated)	·	-3	·	·	·
COC(=O)c1c(NC(=O)c2ccco2)sc(C(=O)Nc2ccc(F)cc2)c1C	109*	25	-37	37	12
Clc1ccc(OCc2noc(-c3ccsc3)n2)c(Cl)c1	·	65*	10	-10	48
Cc1cc(NC(=O)COc2ccccc2C)no1	95*	12	19	-19	33
Cc1c(C(=O)NCc2ccc(C(C)C)cc2)sc(=O)n1Cc1cccc(F)c1	·	-4	·	·	·
Cc1cc(NC(=O)CSc2nc(C(C)(C)C)nc3ccccc23)no1	-8	-3	-8	8	·
COc1ccc(-c2cn3c(C)c(C(=O)Nc4cccc(NC(C)=O)c4)sc3n2)cc1	·	·	-57	57	-4
O=C(NC1CCN(Cc2ccccc2)CC1)c1ccc(Cn2c(=S)[nH]c3ccc(N4CCOCC4)cc3c2=O)cc1	81*	13	21	-21	36
CN(/N=C/c1ccc2c(c1)OCO2)c1ccccc1	118*	·	-9	9	22
CCOC(=O)[C@]12CCCC=C1N(Cc1ccccc1)C(=O)[C@H](CC(=O)N1CCN(C(=O)C3CC3)CC1)C2	·	-1	·	·	·
Cc1cccc(CN2[C@@H](C)[C@H](c3ccccc3)Oc3cc(Br)ccc3S2(=O)=O)c1	·	-3	·	·	·
CN(C)c1ccc(NC(=O)Nc2nc(C(N)C3CCCCC3)cs2)cc1 (configuration not stated)	·	5	·	·	·
CC(C)n1c(=O)c2ccccc2n1Cc1cn(-c2ccc(Cl)cc2)nn1	·	-3	·	·	·
N/C(=N\OC(=O)COc1ccccc1)c1ccncc1	40	3	4	-4	14
O=[N+]([O-])c1ccc(-c2nc(Nc3cccc(O)c3)c3ccccc3n2)cc1	-2	-8	-72	72*	10
SMILES	MITF act	Wnt act	SR-BI uptake up	SR-BI HDL uptake	HSF-1 act
CCOC(=O)c1ccc(NC(=O)Nc2ccccn2)cc1	102*	15	-14	14	10
NC(=O)CC(NC(=O)c1ccc(Br)cc1)c1ccc(N2CCCCCC2)c([N+](=O)[O-])c1 (configuration not stated)	26	-6	20	-20	74*
C[C@@H]1CN(c2ccc(N3CCN(C(=O)OC(C)(C)C)C[C@@H]3C)cc2C#N)CCN1Cc1ccccc1	·	-7	·	·	·
Cc1ccc(NC(=O)c2ccc(OCc3c(C)noc3C)cc2)c(C)c1	12	4	·	62	·
Nc1nc2c(ncn2[C@@H]2O[C@H](C(=O)N[C@H](Cc3ccccc3)C(=O)NCc3ccc4c(c3)OCO4)[C@@H](O)[C@H]2O)c(=O)[nH]1	·	-3	·	·	·
CCOc1ccccc1C=NNC(=O)C1CC1	3	-2	-5	5	·
CCC(=O)N1CCCC1(C)C(=O)Nc1ccc2nc(C)ccc2c1 (configuration not stated)	·	-5	·	·	·
COC(=O)c1cc2c(c3c4cc(OC)ccc4n(S(=O)(=O)c4ccc(F)cc4)c13)C(=O)N(Cc1ccccc1)C2	·	-7	·	·	·
Clc1cccc(-c2ccc(-c3nc4ccccn4c3NCc3ccccc3)cc2)c1	19	31*	-69	69	·
Cc1ccc(NC(=O)c2cc(C)on2)cc1	97*	·	22	-22	24
CC(C)C[C@@H](CN1CCC[C@H]1CN1C(=O)C(=O)NC[C@@H]1Cc1ccccc1)N1C[C@H](Cc2ccccc2)N(CC2CCCCC2)C(=O)C1=O	·	-2	·	·	·
O=C1CC(SC(=Nc2ccccc2)Nc2ccccc2)C(=O)N1c1cccc2ccccc12 (configuration not stated)	-1	·	-93	93*	2
COc1cccc(C(=O)COC(=O)c2cccs2)c1	43	39*	5	-5	21
COc1ccc(/C=N/c2c(-c3ccc(OC)cc3)nc3n2CCS3)cc1	14	·	-70	70	-58
Cc1cccc(Nc2ncnc3ccccc23)c1	1	47*	6	-6	-2
Cc1cccc(C)c1-n1c(C)cc(/C=N/NC(=O)CSc2ncccn2)c1C	4	-3	-18	18	-10
NC(N)=NC(=O)c1nc(Cl)c(N2CCCCCC2)nc1N	126*	21	-25	25	·
O=C(/C=C/c1ccc(Cl)cc1)NC(=S)Nc1ccc(CN2CCOCC2)cc1	-6	-2	-40	40	86*
COCCCN1C(=O)/C(=C\c2ccc3c(c2)OCO3)C(C(=O)OC)=C1C	13	0	-19	19	-2
Cc1nnc(NC(=O)Nc2cccc(Cl)c2)s1	71	·	-1	1	23
Oc1ccc(NCc2ccccc2OCc2ccccc2)cc1	-7	39*	-5	5	18
Cc1ccccc1NC(=S)NCC1CCN(C(C)c2ccccc2)C1 (configuration not stated)	-7	46*	·	·	-6
COc1ccc(C2Nc3ccccc3C(=O)N2NS(=O)(=O)c2ccc(C)cc2)cc1 (configuration not stated)	21	0	-12	12	57*
O=C1C(C=NCCCN2CCOCC2)=C(O)c2ccccc21	2	·	6	-6	1
C=CCc1cccc(/C=C/c2cc(=O)c3ccccc3[nH]2)c1O	42	20	-6	6	55*
SMILES	MITF act	Wnt act	SR-BI uptake up	SR-BI HDL uptake	HSF-1 act
CCOC(=O)NC(=O)/C(C#N)=N/Nc1c(F)cccc1F	20	·	10	-10	64*
CC(OC(=O)CC1Sc2ccccc2NC1=O)C(=O)N(C)Cc1ccccc1 (configuration not stated)	-1	16	-11	11	·
CC(=O)c1ccc(C(=O)N2CCC(CO)(Cc3cccc(C(F)(F)F)c3)CC2)cc1	-17	-1	-63	63	14
COCCN1CC(=O)N2C(c3cccc(C)c3)c3[nH]c4ccccc4c3C[C@H]2C1=O (some centres not stated)	-2	0	-68	68	8
O=C(Nc1nc2c(s1)CCCC2)c1ccc2ncsc2c1	·	42*	-57	57	29
CCOc1cccc(C(=O)Nc2ccc3c(c2)OCCO3)c1	·	42*	-35	35	37
N#Cc1ccc(CN(Nc2ccccc2)c2ccccc2)cc1	·	0	·	·	·
COC(=O)CNC(=O)c1ccccc1	8	-1	18	-18	0

Screens (PubChem)
